Results pooled from the literature.
Target: Serine/threonine-protein kinase/endoribonuclease IRE1 (ERN1, Homo sapiens, UniProt O75460)

O=C(NCc1ncc(C(F)(F)F)cc1Cl)c1ccc2c(c1)C1(CCS(=O)(=O)CC1)[C@@H](C1CC1)N2S(=O)(=O)c1ccc(F)cc1  remaining binding (cell-free assay, competition with immobilised ligand; 1 µM): 65%
O=C(c1ccc(Nc2ncc(Cl)c(-c3ccc(Cl)s3)n2)cc1)N1CCC(N2CCCC2)CC1  remaining binding (binding, competition with immobilised ligand; 1 µM): 35%
Cc1cc(NC(=O)c2cccc(S(F)(F)(F)(F)F)c2)cc(-n2ccn3nc(-c4cccnc4)cc23)c1  remaining binding (cell-free assay, competition with immobilised ligand; 1 µM): 99.2%
CN(c1nccc(-c2cnn3ncccc23)n1)C1CC1  remaining binding (binding; 1 µM): 100%
COc1cccc(CNC(=O)c2nc3scc(COCc4ccc(C(=O)O)cc4)c3c(=O)[nH]2)c1  remaining binding (cell-free assay, competition with immobilised ligand; 1 µM): 89.7%
C[C@@H]1CCN(c2nccc(-c3cnn4ncccc34)n2)C1  remaining binding (binding; 1 µM): 100%
CS(=O)(=O)N1CCCC(NC(=O)[C@H](CCC2CCCCC2)NC(=O)c2ccc(CNc3ncnc4c3nnn4-c3ccccc3)cc2)C1 (stereo partly drawn)  remaining binding (cell-free assay, competition with immobilised ligand; 0.1 µM): 100%
C=CC(=O)N1CCC(C(=O)NCC(=O)N2CCN(c3nc(-c4cnc(N)nc4C(F)F)nc(N4CCOCC4)n3)CC2)CC1  remaining binding (binding, competition with immobilised ligand; 1 µM): 100%
COc1cnc(Nc2cccc(S(N)(=O)=O)c2)nc1N1CCN(c2ccccc2)CC1  remaining binding (binding, competition with immobilised ligand; 1 µM): 73%
C[C@@H](c1ccc(-n2cnc3c(N)ncnc32)cc1)N1CCc2nn(C)c(Cc3ccccc3)c2C1=O  remaining binding (binding, competition with immobilised ligand; 0.1 µM): 72%
N[C@H]1CCN(c2nccc(-c3cnn4ncccc34)n2)C1  remaining binding (binding; 1 µM): 98%
O=C(c1ccc(Nc2nccc(-c3cc4ccccc4s3)n2)cc1)N1CCC(N2CCCC2)CC1  remaining binding (binding, competition with immobilised ligand; 1 µM): 41%
CNCc1ccccc1-c1csc([C@@H](C)Nc2nc(C)nc3cc(OC)c(OC)cc23)c1  remaining binding (cell-free assay, competition with immobilised ligand; 1 µM): 100%
COc1ccnn2ncc(-c3ccnc(N(C)C)n3)c12  remaining binding (binding; 1 µM): 100%
COc1cnc(Nc2cccc(S(N)(=O)=O)c2)nc1N1CCN(c2ccccc2)C(=O)C1  remaining binding (binding, competition with immobilised ligand; 1 µM): 78%
O=C(NCCCN1CCOCC1)c1ccc(Nc2nccc(-c3cc4ccccc4s3)n2)cc1  remaining binding (binding, competition with immobilised ligand; 1 µM): 52%
CCN1CCN(Cc2ccc(C(=O)Nc3ccc(C)c(Oc4ccc5c(c4)CC(=O)N5)c3)cc2C(F)(F)F)CC1  remaining binding (binding, competition with immobilised ligand; 1 µM): 100%
c1cnn2ncc(-c3ccnc(N4CCC45COC5)n3)c2c1  remaining binding (binding; 1 µM): 69%
CCCCN(CCCC)C(=O)CN1C[C@@H](c2cc(OC)c3c(c2)OCO3)[C@H](C(=O)O)[C@H]1CC(C)(C)CCC  remaining binding (cell-free assay, competition with immobilised ligand; 1 µM): 100%
CC1CCCN1c1nccc(-c2cnn3ncccc23)n1 (stereo not drawn)  remaining binding (binding; 1 µM): 100%
O=C(Nc1c[nH]nc1C(=O)NC1CCNCC1)c1cc(F)cc(F)c1  remaining binding (binding, competition with immobilised ligand; 1 µM): 86%
